ChEMBL document CHEMBL1145797, “Synthesis and antitumor activity of novel O-carbamoylmethyloxime derivatives of radicicol” (J Med Chem, 2003)

System: 3Y1 cell line
Assay: Concentration to inhibit growth of normal rat fibroblast cells (3Y1-B cells) after 72 h exposure
Format: functional, cell-based
Settings: 3Y1, 72 h
In short: (§1)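 Cells precultured 24 h in DMEM with 10% fetal calf serum, then exposed to drug for 72 h. Viability read by MTT assay. IC50 taken as concentration giving 50% growth inhibition relative to control cultures.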

Structure (SMILES)	IC50 [nM]
CCN(CC)CCNC(=O)CO\N=C1/C=C/C=C\[C@H]2O[C@@H]2C[C@@H](C)OC(=O)c2c(O)cc(O)c(Cl)c2C1	> 3000
C[C@@H]1C[C@H]2O[C@@H]2\C=C/C=C/C(=N\OCC(=O)Nc2ccccc2)Cc2c(Cl)c(O)cc(O)c2C(=O)O1	620
C[C@@H]1C[C@H]2O[C@@H]2\C=C/C=C/C(=N\OCC(=O)N2CCN(C)CC2)Cc2c(Cl)c(O)cc(O)c2C(=O)O1	1000
C[C@@H]1C[C@H]2O[C@@H]2/C=C\C=C\C(=O)Cc2c(Cl)c(O)cc(O)c2C(=O)O1 [RADICICOL]	700
C[C@@H]1C[C@H]2O[C@@H]2\C=C/C=C/C(=N\OCC(=O)Nc2cccnc2)Cc2c(Cl)c(O)cc(O)c2C(=O)O1	200
C[C@@H]1C[C@H]2O[C@@H]2\C=C/C=C/C(=N\OCC(=O)NC2CCCCC2)Cc2c(Cl)c(O)cc(O)c2C(=O)O1	67

System: not listed separately
Assay: Concentration to inhibit growth of normal rat K-ras-transformed cells (KNRK 5.2 cells) after 72 hr exposure
Format: functional
Settings: not given
In short: as §1

Structure (SMILES)	IC50 [nM]
CCN(CC)CCNC(=O)CO\N=C1/C=C/C=C\[C@H]2O[C@@H]2C[C@@H](C)OC(=O)c2c(O)cc(O)c(Cl)c2C1	> 3000
C[C@@H]1C[C@H]2O[C@@H]2\C=C/C=C/C(=N\OCC(=O)Nc2ccccc2)Cc2c(Cl)c(O)cc(O)c2C(=O)O1	290
C[C@@H]1C[C@H]2O[C@@H]2\C=C/C=C/C(=N\OCC(=O)N2CCN(C)CC2)Cc2c(Cl)c(O)cc(O)c2C(=O)O1	1500
C[C@@H]1C[C@H]2O[C@@H]2/C=C\C=C\C(=O)Cc2c(Cl)c(O)cc(O)c2C(=O)O1 [RADICICOL]	110
C[C@@H]1C[C@H]2O[C@@H]2\C=C/C=C/C(=N\OCC(=O)Nc2cccnc2)Cc2c(Cl)c(O)cc(O)c2C(=O)O1	120
C[C@@H]1C[C@H]2O[C@@H]2\C=C/C=C/C(=N\OCC(=O)NC2CCCCC2)Cc2c(Cl)c(O)cc(O)c2C(=O)O1	73

System: NRK
Assay: Concentration to inhibit growth of normal rat kidney epithelial cells (NRK cells) after 72 hr exposure
Format: functional, cell-based
Settings: not given
In short: as §1

Structure (SMILES)	IC50 [nM]
CCN(CC)CCNC(=O)CO\N=C1/C=C/C=C\[C@H]2O[C@@H]2C[C@@H](C)OC(=O)c2c(O)cc(O)c(Cl)c2C1	> 3000
C[C@@H]1C[C@H]2O[C@@H]2\C=C/C=C/C(=N\OCC(=O)Nc2ccccc2)Cc2c(Cl)c(O)cc(O)c2C(=O)O1	320
C[C@@H]1C[C@H]2O[C@@H]2\C=C/C=C/C(=N\OCC(=O)N2CCN(C)CC2)Cc2c(Cl)c(O)cc(O)c2C(=O)O1	1200
C[C@@H]1C[C@H]2O[C@@H]2/C=C\C=C\C(=O)Cc2c(Cl)c(O)cc(O)c2C(=O)O1 [RADICICOL]	290
C[C@@H]1C[C@H]2O[C@@H]2\C=C/C=C/C(=N\OCC(=O)Nc2cccnc2)Cc2c(Cl)c(O)cc(O)c2C(=O)O1	240
C[C@@H]1C[C@H]2O[C@@H]2\C=C/C=C/C(=N\OCC(=O)NC2CCCCC2)Cc2c(Cl)c(O)cc(O)c2C(=O)O1	190

System: not listed separately
Assay: Concentration to inhibit growth of v-src-transformed cells (SR-3Y1 cells) after 72 h exposure
Format: functional
Settings: Rattus norvegicus, SR3Y1, 72 h
In short: as §1

Structure (SMILES)	IC50 [nM]
CCN(CC)CCNC(=O)CO\N=C1/C=C/C=C\[C@H]2O[C@@H]2C[C@@H](C)OC(=O)c2c(O)cc(O)c(Cl)c2C1	2300
C[C@@H]1C[C@H]2O[C@@H]2\C=C/C=C/C(=N\OCC(=O)Nc2ccccc2)Cc2c(Cl)c(O)cc(O)c2C(=O)O1	120
C[C@@H]1C[C@H]2O[C@@H]2\C=C/C=C/C(=N\OCC(=O)N2CCN(C)CC2)Cc2c(Cl)c(O)cc(O)c2C(=O)O1	470
C[C@@H]1C[C@H]2O[C@@H]2/C=C\C=C\C(=O)Cc2c(Cl)c(O)cc(O)c2C(=O)O1 [RADICICOL]	59
C[C@@H]1C[C@H]2O[C@@H]2\C=C/C=C/C(=N\OCC(=O)Nc2cccnc2)Cc2c(Cl)c(O)cc(O)c2C(=O)O1	51
C[C@@H]1C[C@H]2O[C@@H]2\C=C/C=C/C(=N\OCC(=O)NC2CCCCC2)Cc2c(Cl)c(O)cc(O)c2C(=O)O1	5.7

Molecular target: Proto-oncogene tyrosine-protein kinase Src (Rattus norvegicus, UniProt Q9WUD9)
Assay: Inhibition of v-Src tyrosine kinase autophosphorylation in SR3Y1 cells after 15 hr exposure
Format: cell-based
Settings: not given
In short: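 SR-3Y1 cells exposed to drug 15 h, lysed on ice 20 min in Tris pH 7.5 RIPA-type buffer with protease inhibitors and 1 mM vanadate. Equal-protein lysates run on SDS-PAGE, blotted with anti-phosphotyrosine antibody, HRP secondary, ECL detection. IC50 = concentration halving tyrosine phosphorylation.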

IC50 [nM]	Structure (SMILES)
43	C[C@@H]1C[C@H]2O[C@@H]2\C=C/C=C/C(=N\OCC(=O)Nc2ccccc2)Cc2c(Cl)c(O)cc(O)c2C(=O)O1
54	C[C@@H]1C[C@H]2O[C@@H]2\C=C/C=C/C(=N\OCC(=O)Nc2cccnc2)Cc2c(Cl)c(O)cc(O)c2C(=O)O1
210	C[C@@H]1C[C@H]2O[C@@H]2\C=C/C=C/C(=N\OCC(=O)NC2CCCCC2)Cc2c(Cl)c(O)cc(O)c2C(=O)O1

Second part, the molecule before the results:

Structure (SMILES)	IC50 [nM]
CCN(CC)CCNC(=O)CO\N=C1/C=C/C=C\[C@H]2O[C@@H]2C[C@@H](C)OC(=O)c2c(O)cc(O)c(Cl)c2C1	> 1000
C[C@@H]1C[C@H]2O[C@@H]2/C=C\C=C\C(=O)Cc2c(Cl)c(O)cc(O)c2C(=O)O1 [RADICICOL]	180
